Experimental data from ChEMBL document CHEMBL4350970, “Rational Design of 5-(4-(Isopropylsulfonyl)phenyl)-3-(3-(4-((methylamino)methyl)phenyl)isoxazol-5-yl)pyrazin-2-amine (VX-970, M6620): Optimization of Intra- and Intermolecular Polar Interactions of a New Ataxia Telangiectasia Mutated and Rad3-Related (ATR) Kinase Inhibitor” (J Med Chem, 2019).
≈ marks a conversion by molar mass, not a printed value. Calls of active or inactive are those of the source. No cut-off for these calls is given here.

Legend:
[1] = target: T1, Serine/threonine-protein kinase ATR (Homo sapiens, UniProt Q13535); assay: Inhibition of ATR in human HCT116 cells assessed as reduction in histone H2AX phosphorylation by Hoechst staining-based immunofluorescence microscopic analysis; type: cell-based
[2] = target: Serine-protein kinase ATM (Homo sapiens, UniProt Q13315); assay: Inhibition of full-length ATM (unknown origin) using DPSVEPPLSQETFSDKKK peptide as substrate measured after 24 hrs in presence of [gamma-33P] ATP by microbeta liquid scintillation counting analysis
How it was run: (§1)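 Radiometric phosphate incorporation assay with full-length kinase (ATR and ATM made in-house; DNA-PK purchased) premixed with buffer and target peptide. Compound added in DMSO over a range of concentrations, final DMSO 7%. Started with [γ-33P]ATP at 25 °C. Stopped with phosphoric acid (final 100 mM) and ATP (final […]), captured on phosphocellulose, washed with 100 mM phosphoric acid, then scintillation counted. Dose-response fitting.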

[3] = target: DNA-dependent protein kinase catalytic subunit (Homo sapiens, UniProt P78527); assay: Inhibition of purified recombinant human full-length DNA-PK using EPPLSQEAFADLWKKK peptide as substrate measured after 2 hrs in presence of [gamma-33P] ATP by microbeta liquid scintillation counting analysis; how it was run: as §1
[4] = target: T1, Serine/threonine-protein kinase ATR; assay: Inhibition of recombinant human full-length N-terminal Flag epitope-tagged ATR expressed in HEK293T cells using ASELPASQPQPFSAKKK peptide as substrate measured after 24 hrs in presence of [gamma-33P] ATP by microbeta liquid scintillation counting analysis; how it was run: as §1
[5] = Aqueous solubility of the compound in PBS incubated overnight by UPLC-MS analysis; type: physicochemical
How it was run: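 Compounds dissolved in DMSO (standard) or in DPBS (10 mM phosphate, 140 mM NaCl) to at most 200 µM. PBS samples sealed, shaken overnight at room temperature, then centrifuged 45 min at 4000 rpm, 22 °C. UV AUC from UPLC-MS compared with the DMSO standard: solubility = AUC(PBS)/AUC(standard) × [standard].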

[6] = Dissociation constant, pKa of compound; type: physicochemical
HCT-116 [7] = assay: Potentiation of cisplatin-induced antiproliferative activity against human HCT116 cells assessed as reduction in cell viability at 500 nM measured after 96 hrs by MTS assay; type: functional, cell-based
How it was run: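 HCT116 cells from ATCC, exponentially growing, plated and left to adhere overnight. Compound and cisplatin added at the indicated concentrations, then incubated 96 h. MTS reagent added and absorbance read at 490 nm after 1 h. Synergy and antagonism assessed with Macsynergy analysis.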

[8] = target: Glycogen synthase kinase-3 beta (Homo sapiens, UniProt P49841); assay: Inhibition of human GSK3beta
Homo sapiens [9] = species: Homo sapiens; assay: Selectivity ratio of Ki for purified recombinant human full-length DNA-PK to Ki for recombinant human full-length N-terminal Flag epitope-tagged ATR expressed in HEK293T cells
How it was run: (§2)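 Ratio of Ki values from the radiometric [γ-33P]ATP phosphocellulose-capture assays with full-length kinases: ATM or DNA-PK Ki over ATR Ki.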

Homo sapiens [10] = species: Homo sapiens; assay: Selectivity ratio of Ki for full-length ATM (unknown origin) to Ki for recombinant human full-length N-terminal Flag epitope-tagged ATR expressed in HEK293T cells; type: cell-based; how it was run: as §2
[11] = target: Glycogen synthase kinase-3 alpha (Homo sapiens, UniProt P49840); assay: ATP competitive inhibition of human GSK3alpha
[12] = target: Tyrosine-protein kinase ABL1 (Homo sapiens, UniProt P00519, T315I); assay: ATP competitive inhibition of human ABL T315I mutant
HCT-116 [13] = assay: Potentiation of cisplatin-induced antiproliferative activity against human HCT116 cells assessed as reduction in cell viability at < 50 nM measured after 96 hrs by MTS assay; type: functional, cell-based
How it was run: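 HCT116 cells plated and left to adhere overnight. Compound and cisplatin added the next day at set concentrations, then incubated 96 h. MTS reagent added; absorbance at 490 nm read after 1 h. Synergy and antagonism assessed by MacSynergy analysis.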

[14] = target: Tyrosine-protein kinase JAK2 (Homo sapiens, UniProt O60674); assay: Inhibition of human JAK2
[15] = target: Tyrosine-protein kinase Mer (Homo sapiens, UniProt Q12866); assay: ATP competitive inhibition of human Mer
[16] = Volume of distribution at steady state in Sprague-Dawley rat at 10 mg/kg administered as iv infusion for 3 hrs; type: ADME, organism-based; conditions: in vivo, read-out: Vdss
How it was run: (§3)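 Male Sprague-Dawley rats (about 200-350 g), catheterized in jugular and femoral veins under isoflurane; n=3. IV infusion at 3.33 mg/kg/h for 3 h (nominal 10 mg/kg, as free base) in 5% Captisol:2.5% mannitol in water. Jugular blood drawn at 0-51 h, centrifuged 3,000 G, 10 min, 4 °C; plasma collected.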

[17] = Half life in Sprague-Dawley rat at 10 mg/kg administered as iv infusion for 3 hrs; type: ADME, organism-based; conditions: in vivo; how it was run: as §3
Cytochrome P450 2C9 = Cytochrome P450 2C9 (Homo sapiens, UniProt P11712); assay: Inhibition of CYP2C9 (unknown origin); type: ADME
[18] = Permeability across apical to basolateral side in human Caco2 cells; type: ADME, cell-based; conditions: Caco-2, read-out: permeability
[19] = target: Receptor-type tyrosine-protein kinase FLT3 (Homo sapiens, UniProt P36888); assay: Inhibition of human Flt3
[20] = target: Receptor-type tyrosine-protein kinase FLT3 (Homo sapiens, UniProt P36888, D835Y); assay: ATP competitive inhibition of human Flt3 D835Y mutant
[21] = target: Mast/stem cell growth factor receptor Kit (Homo sapiens, UniProt P10721, D816H); assay: ATP competitive inhibition of human c-Kit D816H mutant
[22] = target: Dual specificity tyrosine-phosphorylation-regulated kinase 2 (Homo sapiens, UniProt Q92630); assay: ATP competitive inhibition of human DYRK2
[23] = target: Vascular endothelial growth factor receptor 3 (Homo sapiens, UniProt P35916); assay: ATP competitive inhibition of human Flt4
[24] = target: Tyrosine-protein kinase SYK (Homo sapiens, UniProt P43405); assay: Inhibition of human SYK
[25] = target: Voltage-gated inwardly rectifying potassium channel KCNH2 (Homo sapiens, UniProt Q12809); assay: Inhibition of human ERG
[26] = target: Cytochrome P450 2D6, Homo sapiens (UniProt P10635); assay: Inhibition of CYP2D6 (unknown origin)
[27] = target: Mitogen-activated protein kinase kinase kinase 9 (Homo sapiens, UniProt P80192); assay: ATP competitive inhibition of human MLK1

T1 sequence (Q13535 whole entry): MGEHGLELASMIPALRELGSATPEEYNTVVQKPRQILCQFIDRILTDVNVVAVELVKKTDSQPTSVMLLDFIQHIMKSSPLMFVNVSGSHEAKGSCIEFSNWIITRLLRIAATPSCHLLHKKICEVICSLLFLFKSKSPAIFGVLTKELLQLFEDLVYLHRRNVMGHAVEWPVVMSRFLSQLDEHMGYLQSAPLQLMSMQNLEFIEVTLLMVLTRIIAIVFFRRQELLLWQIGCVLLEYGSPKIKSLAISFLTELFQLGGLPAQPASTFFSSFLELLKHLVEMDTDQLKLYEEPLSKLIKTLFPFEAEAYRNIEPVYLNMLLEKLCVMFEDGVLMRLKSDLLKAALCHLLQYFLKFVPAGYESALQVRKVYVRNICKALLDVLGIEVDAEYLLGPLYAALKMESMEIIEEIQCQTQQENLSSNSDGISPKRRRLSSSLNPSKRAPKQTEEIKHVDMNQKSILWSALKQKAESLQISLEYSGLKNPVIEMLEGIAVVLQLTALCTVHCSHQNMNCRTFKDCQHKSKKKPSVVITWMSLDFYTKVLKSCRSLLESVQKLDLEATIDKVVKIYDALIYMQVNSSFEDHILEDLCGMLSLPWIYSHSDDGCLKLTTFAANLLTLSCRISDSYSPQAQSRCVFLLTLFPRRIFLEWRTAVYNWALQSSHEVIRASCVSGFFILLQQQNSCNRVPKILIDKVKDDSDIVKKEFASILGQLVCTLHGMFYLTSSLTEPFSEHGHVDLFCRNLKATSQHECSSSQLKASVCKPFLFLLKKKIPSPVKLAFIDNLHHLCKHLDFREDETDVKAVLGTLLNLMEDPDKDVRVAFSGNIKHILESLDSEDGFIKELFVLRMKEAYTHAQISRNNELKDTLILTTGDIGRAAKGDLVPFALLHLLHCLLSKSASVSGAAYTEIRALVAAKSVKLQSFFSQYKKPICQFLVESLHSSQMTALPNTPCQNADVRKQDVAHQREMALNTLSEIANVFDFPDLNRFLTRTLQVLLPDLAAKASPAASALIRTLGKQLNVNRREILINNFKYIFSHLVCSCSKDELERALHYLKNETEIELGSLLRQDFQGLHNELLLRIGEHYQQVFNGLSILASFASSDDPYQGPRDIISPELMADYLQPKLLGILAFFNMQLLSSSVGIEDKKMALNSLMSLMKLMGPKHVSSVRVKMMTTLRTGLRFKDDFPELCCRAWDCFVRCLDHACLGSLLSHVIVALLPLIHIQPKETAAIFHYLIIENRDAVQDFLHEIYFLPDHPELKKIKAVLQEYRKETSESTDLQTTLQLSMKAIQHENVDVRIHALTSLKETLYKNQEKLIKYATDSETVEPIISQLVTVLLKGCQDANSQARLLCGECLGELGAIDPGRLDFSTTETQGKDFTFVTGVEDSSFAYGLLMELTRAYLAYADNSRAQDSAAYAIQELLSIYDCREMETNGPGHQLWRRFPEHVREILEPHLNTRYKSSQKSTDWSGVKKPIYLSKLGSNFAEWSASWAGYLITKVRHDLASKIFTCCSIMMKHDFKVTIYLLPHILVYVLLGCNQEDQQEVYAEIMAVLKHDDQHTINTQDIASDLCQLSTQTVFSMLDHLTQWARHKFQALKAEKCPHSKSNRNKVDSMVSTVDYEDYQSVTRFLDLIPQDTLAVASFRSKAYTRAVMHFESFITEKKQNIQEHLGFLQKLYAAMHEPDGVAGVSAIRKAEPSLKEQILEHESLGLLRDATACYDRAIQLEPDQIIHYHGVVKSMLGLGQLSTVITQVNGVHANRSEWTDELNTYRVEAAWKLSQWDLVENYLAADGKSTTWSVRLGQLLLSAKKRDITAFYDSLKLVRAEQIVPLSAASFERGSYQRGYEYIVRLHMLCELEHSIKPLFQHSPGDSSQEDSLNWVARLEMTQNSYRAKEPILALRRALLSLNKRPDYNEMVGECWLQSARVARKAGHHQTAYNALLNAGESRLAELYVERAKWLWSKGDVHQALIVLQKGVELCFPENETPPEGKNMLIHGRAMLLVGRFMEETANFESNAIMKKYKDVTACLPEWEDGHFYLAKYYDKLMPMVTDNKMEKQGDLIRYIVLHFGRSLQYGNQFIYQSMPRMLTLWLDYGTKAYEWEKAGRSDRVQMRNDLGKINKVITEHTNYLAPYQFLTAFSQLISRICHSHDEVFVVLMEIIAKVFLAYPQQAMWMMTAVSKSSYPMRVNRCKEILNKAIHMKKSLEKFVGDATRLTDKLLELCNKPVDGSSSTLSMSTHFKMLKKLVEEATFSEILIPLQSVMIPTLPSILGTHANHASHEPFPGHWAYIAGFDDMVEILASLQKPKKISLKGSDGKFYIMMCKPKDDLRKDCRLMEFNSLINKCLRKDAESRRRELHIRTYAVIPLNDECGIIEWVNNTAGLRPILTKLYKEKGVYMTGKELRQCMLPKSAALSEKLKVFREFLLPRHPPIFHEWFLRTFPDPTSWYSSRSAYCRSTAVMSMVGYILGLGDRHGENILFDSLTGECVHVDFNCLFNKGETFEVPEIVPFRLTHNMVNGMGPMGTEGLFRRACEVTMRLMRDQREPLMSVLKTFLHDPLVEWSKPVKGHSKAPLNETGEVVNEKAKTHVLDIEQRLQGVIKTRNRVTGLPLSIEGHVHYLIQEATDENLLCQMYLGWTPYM
Chain of Glycogen synthase kinase-3 beta (P49841 whole entry): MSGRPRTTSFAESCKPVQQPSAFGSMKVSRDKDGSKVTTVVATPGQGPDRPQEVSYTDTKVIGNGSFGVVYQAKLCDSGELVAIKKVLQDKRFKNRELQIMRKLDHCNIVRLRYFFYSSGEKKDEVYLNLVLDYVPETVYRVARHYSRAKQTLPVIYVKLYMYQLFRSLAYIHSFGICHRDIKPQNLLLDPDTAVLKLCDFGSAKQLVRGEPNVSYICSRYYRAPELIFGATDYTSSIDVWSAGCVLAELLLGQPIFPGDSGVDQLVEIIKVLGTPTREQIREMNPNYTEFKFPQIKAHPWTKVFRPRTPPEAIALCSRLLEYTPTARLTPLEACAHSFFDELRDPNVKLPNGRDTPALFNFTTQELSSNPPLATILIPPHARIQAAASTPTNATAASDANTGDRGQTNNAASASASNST
Chain of Dual specificity tyrosine-phosphorylation-regulated kinase 2 (Q92630 whole entry): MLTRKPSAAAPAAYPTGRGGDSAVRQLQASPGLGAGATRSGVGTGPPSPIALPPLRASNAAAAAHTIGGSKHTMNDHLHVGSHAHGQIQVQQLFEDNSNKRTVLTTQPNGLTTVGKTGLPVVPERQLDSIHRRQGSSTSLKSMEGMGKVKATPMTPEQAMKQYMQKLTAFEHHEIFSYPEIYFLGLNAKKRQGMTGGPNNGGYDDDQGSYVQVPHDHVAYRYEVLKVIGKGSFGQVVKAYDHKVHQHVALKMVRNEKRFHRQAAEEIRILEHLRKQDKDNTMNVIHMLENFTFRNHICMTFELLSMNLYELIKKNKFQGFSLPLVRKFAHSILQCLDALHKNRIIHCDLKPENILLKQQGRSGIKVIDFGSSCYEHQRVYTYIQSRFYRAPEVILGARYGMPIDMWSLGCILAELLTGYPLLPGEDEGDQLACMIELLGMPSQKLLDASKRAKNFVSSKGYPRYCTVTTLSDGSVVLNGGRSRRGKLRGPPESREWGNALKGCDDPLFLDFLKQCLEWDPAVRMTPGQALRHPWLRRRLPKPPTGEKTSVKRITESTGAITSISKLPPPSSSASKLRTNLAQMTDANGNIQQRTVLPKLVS
Chain of Vascular endothelial growth factor receptor 3 (P35916 whole entry): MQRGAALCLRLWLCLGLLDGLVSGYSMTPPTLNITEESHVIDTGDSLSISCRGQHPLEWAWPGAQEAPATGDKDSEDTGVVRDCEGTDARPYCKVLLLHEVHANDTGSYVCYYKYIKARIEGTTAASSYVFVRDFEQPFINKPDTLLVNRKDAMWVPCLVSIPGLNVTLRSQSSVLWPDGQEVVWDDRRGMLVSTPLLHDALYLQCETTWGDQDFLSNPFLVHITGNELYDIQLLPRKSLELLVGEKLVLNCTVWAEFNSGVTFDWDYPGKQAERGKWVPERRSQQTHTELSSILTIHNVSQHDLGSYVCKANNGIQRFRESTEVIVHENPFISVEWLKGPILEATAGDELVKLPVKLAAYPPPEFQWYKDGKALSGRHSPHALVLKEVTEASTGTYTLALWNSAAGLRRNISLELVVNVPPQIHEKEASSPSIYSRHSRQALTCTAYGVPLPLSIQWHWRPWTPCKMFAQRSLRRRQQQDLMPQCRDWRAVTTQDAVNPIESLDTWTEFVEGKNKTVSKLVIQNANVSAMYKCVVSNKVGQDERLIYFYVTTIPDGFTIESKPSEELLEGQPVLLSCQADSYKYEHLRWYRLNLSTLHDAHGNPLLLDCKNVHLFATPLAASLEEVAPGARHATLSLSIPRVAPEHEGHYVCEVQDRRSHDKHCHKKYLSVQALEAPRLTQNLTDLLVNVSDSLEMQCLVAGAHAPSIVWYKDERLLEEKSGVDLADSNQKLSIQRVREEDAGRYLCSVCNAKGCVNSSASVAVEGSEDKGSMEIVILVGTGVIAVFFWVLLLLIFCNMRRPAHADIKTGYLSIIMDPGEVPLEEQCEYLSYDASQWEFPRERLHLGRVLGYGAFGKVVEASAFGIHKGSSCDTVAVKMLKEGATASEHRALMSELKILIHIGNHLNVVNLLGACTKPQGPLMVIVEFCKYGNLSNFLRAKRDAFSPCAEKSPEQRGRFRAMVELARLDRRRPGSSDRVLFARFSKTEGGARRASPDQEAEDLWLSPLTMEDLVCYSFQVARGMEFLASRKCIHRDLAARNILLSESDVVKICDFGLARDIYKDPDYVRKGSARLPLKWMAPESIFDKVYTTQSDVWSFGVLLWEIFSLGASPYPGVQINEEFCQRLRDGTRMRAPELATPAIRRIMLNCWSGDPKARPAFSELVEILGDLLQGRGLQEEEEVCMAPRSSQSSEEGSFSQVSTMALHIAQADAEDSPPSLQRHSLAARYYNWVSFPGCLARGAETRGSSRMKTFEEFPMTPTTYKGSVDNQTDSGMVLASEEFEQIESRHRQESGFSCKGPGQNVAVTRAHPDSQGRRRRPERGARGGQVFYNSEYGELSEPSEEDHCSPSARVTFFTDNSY

Compound | IC50 [1] | Ki [2] | Ki [3] | Ki [4] | solubility [5] | also measured
CC(C)S(=O)(=O)c1ccc(-c2cnc(N)c(-c3ncc(-c4ccccc4)o3)n2)cc1 | > 2500 nM | > 10000 nM | > 4000 nM | – | – | –
CC(C)S(=O)(=O)c1ccc(-c2cnc(N)c(C3CC(c4ccccc4)=NO3)n2)cc1 (racemic) | > 2500 nM | > 4000 nM | > 4000 nM | – | – | –
CNCc1ccc(-c2cc(-c3nc(-c4ccc(S(=O)(=O)C(C)C)cc4)cnc3N)on2)c(Cl)c1 | 210 nM | 93 nM | 2610 nM | 0.75 nM | 4.4 µM (≈ 2.19 µg/mL) | –
CC(C)S(=O)(=O)c1ccc(-c2cnc(N)c(-c3cc(-c4ccc(CNC5CCOCC5)cc4)no3)n2)cc1 | – | 189 nM | > 4000 nM | – | 0.8 µM (≈ 0.427 µg/mL) | pKa [6]: 9.7
CS(=O)(=O)c1ccc(-c2cnc(N)c(C(=O)Nc3ccccc3)n2)cc1 | – | – | – | – | – | Activity (HCT-116 [7]): Active
CC(C)S(=O)(=O)c1ccc(-c2cnc(N)c(-c3cc(-c4ccc(CN)cc4)no3)n2)cc1 | > 25000 nM | 115 nM | > 4000 nM | 0.27 nM | 12.5 µM (≈ 5.62 µg/mL) | –
CC(C)S(=O)(=O)c1ccc(-c2cnc(N)c(-c3cn(-c4ccccc4)nn3)n2)cc1 | > 2500 nM | 1300 nM | > 4000 nM | – | – | –
CC(C)S(=O)(=O)c1ccc(-c2cnc(N)c(-c3cc(-c4ccccc4)no3)n2)cc1 | 1100 nM | 1400 nM | > 4000 nM | 1 to 1.3 nM | < 0.3 µM | Ki [8]: 650 nM; Ratio Ki (Homo sapiens [9]): > 1000; Ratio Ki (Homo sapiens [10]): > 1000
CNCc1ccc(-c2cc(-c3nc(-c4ccc(S(=O)(=O)C(C)C)cc4)cnc3N)on2)cc1Cl | 130 nM | 190 nM | > 4000 nM | 2.4 nM | 1.36 µM (≈ 0.677 µg/mL) | –
CC(C)S(=O)(=O)c1ccc(-c2cnc(N)c(-c3noc(-c4ccccc4)n3)n2)cc1 | 2300 nM | 400 nM | 4000 nM | 5 nM | – | –
CC(C)S(=O)(=O)c1ccc(-c2cnc(N)c(-c3cnc(-c4ccccc4)o3)n2)cc1 | – | > 10000 nM | > 4000 nM | 21 nM | – | –
CNCc1ccc(-c2cc(-c3nc(-c4ccc(S(=O)(=O)C(C)C)cc4)cnc3N)on2)cc1 [BERZOSERTIB] | – | 44 nM | > 4000 nM | – | 52 µM (≈ 24.1 µg/mL) | Ki [11]: 33 nM; Ki [12]: 59 nM; Activity (HCT-116 [13]): Active; Ki [14]: 150 nM; Ki [8]: 140 nM; Ki [15]: 30 nM; Vd [16]: 21 L/kg; half-life [17]: 11.6 h; IC50 (Cytochrome P450 2C9): > 30000 nM; pKa [6]: 8.2; Papp A→B [18]: 7.2 ×10⁻⁶ cm/s; Ki [19]: 130 nM; Ki [20]: 18 nM; Ki [21]: 39 nM; Ki [22]: 26 nM; Ki [23]: 8 nM; Ki [24]: 190 nM; IC50 [25]: 3000 nM; IC50 [26]: > 30000 nM; Ki [27]: 15 nM
CC(C)S(=O)(=O)c1ccc(-c2cnc(N)c(-c3nnc(-c4ccccc4)o3)n2)cc1 | 410 nM | > 10000 nM | 8900 nM | 1 nM | – | Ki [8]: 22 nM; Ratio Ki (Homo sapiens [9]): > 1000; Ratio Ki (Homo sapiens [10]): > 1000
CC(C)S(=O)(=O)c1ccc(-c2cnc(N)c(C(=O)Nc3ccccc3)n2)cc1 | 1030 nM | 4000 nM | 2800 nM | 4 nM | – | –
CC(C)S(=O)(=O)c1ccc(-c2cnc(N)c(-c3cc(-c4ccc([C@@H](C)N)cc4)no3)n2)cc1 | 130 nM | 105 nM | 1700 nM | 0.53 nM | 45.1 µM (≈ 20.9 µg/mL) | –
CCNCc1ccc(-c2cc(-c3nc(-c4ccc(S(=O)(=O)C(C)C)cc4)cnc3N)on2)cc1 | 76 nM | 47 nM | 3350 nM | 0.21 nM | 72 µM (≈ 34.4 µg/mL) | –
CC(C)S(=O)(=O)c1ccc(-c2cnc(N)c(-c3cc(-c4ccccc4)on3)n2)cc1 | 800 nM | 1300 nM | > 4000 nM | 2 nM | – | Ki [8]: 530 nM
CC(C)S(=O)(=O)c1ccc(-c2cnc(N)c(-c3nnc(-c4ccccc4)s3)n2)cc1 | 1700 nM | > 4000 nM | > 4000 nM | 1 nM | – | Ratio Ki (Homo sapiens [9]): > 1000; Ratio Ki (Homo sapiens [10]): > 1000
CC(C)S(=O)(=O)c1ccc(-c2cnc(N)c(-c3nc(-c4ccccc4)no3)n2)cc1 | > 2500 nM | 1350 nM | > 1600 nM | 26 nM | – | –
CC(C)S(=O)(=O)c1ccc(-c2cnc(N)c(-c3cc(-c4ccc([C@H](C)N)cc4)no3)n2)cc1 | 300 nM | 82 nM | 785 nM | 1.24 nM | 27.9 µM (≈ 12.9 µg/mL) | –
